Broadly, the logP is a log measure of how a compound divides between an organic and an aqueous phase. High values mean a more lipophilic compound, low ones a more hydrophilic compound.

Experimental findings from ChEMBL document CHEMBL3243947 (J Med Chem, 1979) are described below.

Counter-ions that a name gives are not always drawn.

Data set [1] in a line: Octanol-phosphate buffer partition coefficient, log P of the compound. The format is physicochemical. The procedure, abridged:
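Compound stock in octanol-saturated buffer, about 0.05 mg/mL. Shaken with octanol 2 h at 37 °C, 200 oscillations/min, then centrifuged 2000 rpm for 4 min. Buffer-phase UV absorbance at λmax near 300 nm measured before and after. P = (Astd − Aext)/(Aext·f), with f the octanol:buffer volume ratio. Run in triplicate.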

The nature of data set [2]: Selectivity index, ratio of pED40 for tissue contractility to pED40 for maximum driving response in New Zealand White rabbit isolated atria. Also on record: species or system Oryctolagus cuniculus, Cardiac atrium. The essentials: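 Ratio of ED40 for contractility to ED40 for MDF. Both come from the same cumulative 15-min dosing of paced isolated atria, with three tissues per compound.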

Data set [3] can be described thus: Negative inotropic activity in New Zealand White rabbit isolated atria assessed as reduction of tissue contractility after 15 mins. Particulars: 0.25 h. Also noted: species or system Oryctolagus cuniculus, Cardiac atrium. The essentials:
(§1)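 Isolated atria stabilized 90 min, paced by 2-ms pulses via platinum electrodes near SA node at 2.5× threshold voltage (threshold found at 240 pulses/min, mean of three). MDF averaged over three determinations. Drug added cumulatively without washout, reading 15 min after each dose, until MDF fell ~60%. Percent decrease in MDF or peak height plotted against log molar concentration and fitted by linear regression. Log ED40 read graphically. Three tissues per compound, averaged with SD.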

The test system of data set [4] is Heart. The experiment in a line: Antiarrhythmic activity in New Zealand White rabbit isolated atria assessed as reduction of maximum driving frequency after 15 mins. The class given is functional, Oryctolagus cuniculus. The procedure, abridged:
as §1

In data set [5] the test system is Heart. The experiment in a line: Antiarrhythmic activity in New Zealand White rabbit isolated atria assessed as reduction of maximum driving frequency after 15 mins in presence of 4X10'-8 M propranolol. The format is functional, Oryctolagus cuniculus. The procedure, abridged:
as §1

The nature of data set [6]: Negative inotropic activity in New Zealand White rabbit isolated atria assessed as reduction of tissue contractility after 15 mins in presence of 4X10'-8 M propranolol. Also noted: species or system Oryctolagus cuniculus, Cardiac atrium. Conditions: 0.25 h. The procedure, abridged: as §1
Data set [7] can be described thus: Selectivity index, ratio of pED40 for tissue contractility to pED40 for maximum driving response in New Zealand White rabbit isolated atria in presence of 4X10'-8 M propranolol. Also on record: species or system Oryctolagus cuniculus, Cardiac atrium.

The molecule `Br.CC(C)NCC(O)COc1c(Br)cc(Br)c2ccccc12` (stereo unspecified) came in with a logP in data set [1] of 2.71. In addition, the “Selectivity Index” value in data set [2] is 0.4. For the same molecule, the pED40 in data set [3] was 5.53; in the data set with Heart [4], 5.1.

Molecule `CC(C)NCC(O)COc1ccc(Cl)c2ccccc12` (stereo unspecified) gave a logP in data set [1] of 2. Moreover, in data set [2], the “Selectivity Index” value is 0.9. The pED40 is 5.26 in data set [3] and 5.2 in the data set on Heart [4].

In turn, `CC(C)NCC(O)COc1ccc(N)c2ccccc12.Cl` (stereo unspecified) gave a logP in data set [1] of -0.27. In addition, the “Selectivity Index” value in data set [2] came out at 1.6. Also, the pED40 in data set [3] is 4.92; with Heart [4] it was 5.02.

Molecule `CC(C)NCC(O)COc1ccc(S(N)(=O)=O)c2ccccc12.Cl` (stereo unspecified) displayed a logP in data set [1] of -0.51. Further, the “Selectivity Index” value in data set [2] was found to be 1.7. Further, the pED40 is on record as 3.35 in data set [3] and 3.58 with Heart [4].

As for `CCCCNCC(O)COc1cccc2ccccc12` (stereo unspecified), the logP in data set [1] came to 2.08. In addition, the “Selectivity Index” value in data set [2] is 1.8. Besides, the values for the pED40 (in data set [3]; in the data set on Heart [4]) were 5.38 and 5.64, respectively.

Regarding `COCCCNCC(O)COc1cccc2ccccc12` (stereo unspecified), the logP in data set [1] came to 1.28. Moreover, in data set [2], the “Selectivity Index” value amounted to 1.5. Besides, the results for the pED40 (in data set [3]; with Heart [4]) were 5.4 and 5.45, respectively.

For `Cl.NCCCNCC(O)COc1cccc2ccccc12` (stereo unspecified), in data set [1], the logP was -0.19. Moreover, the “Selectivity Index” value in data set [2] was found to be 1. Besides, the pED40 in data set [3] is on record as 4.47; with Heart [4], 4.5.

Consider `Cl.NC(=O)CCCNCC(O)COc1cccc2ccccc12` (stereo unspecified), for which the logP in data set [1] stood at 0.31. Moreover, the values for the pED40 (with Heart [5]; in data set [6]) were 4.89 and 4.79, respectively. Also, in data set [7], the “Selectivity Index” value is 1.4.

Molecule `Cl.O=C(O)CCCNCC(O)COc1cccc2ccccc12` (stereo unspecified) had a logP in data set [1] of 0.21. Further, the “Selectivity Index” value in data set [2] was found to be 2. For the same molecule, the pED40 in data set [3] is on record as 3.02; with Heart [4] it was 3.41.

In data set [1], `C[N+](C)(C)CCCNCC(O)COc1cccc2ccccc12.Cl.[Cl-]` (stereo unspecified) yielded a logP of -1.89. The “Selectivity Index” value in data set [2] is given as 1.1. In addition, the values for the pED40 (in data set [3]; with Heart [4]) were 3.06 and 3.08, respectively.

On to `CC(C)NCC(O)COc1ccc(O)c2ccccc12` (stereo unspecified) [4-HYDROXYPROPRANOLOL SULFATE], for which the logP in data set [1] came to 0.39. Also, the “Selectivity Index” value in data set [2] turned out to be 1.8. The pED40 in data set [3] is listed as 4.39; in the data set on Heart [4], 4.6.

As for `CC(C)NCC(O)COc1cccc2ccccc12` (stereo unspecified) [PROPRANOLOL], the pED40 in data set [3] is 5.21; in the data set on Heart [4] it was 5.43.
